# Rows were chosen to be rich in hits. Some 1.8% of all compounds tested hit in one or more screens of this group.
# M4 PAM: positive allosteric modulators of human muscarinic M4 receptor. activation, % at 3 µM. CHO-K1 hM4/Gqi5, Fluo-8 calcium fluorescence, ACh EC20; 0% = ACh EC20, 100% = maximal ACh. P08173. 360,000 compounds, 0.4% hits. AID 624126;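 active means activation above its plate's cutoff, the mean activation of sample wells plus 3 SD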
# Target sequence (P08173 whole entry, looked up): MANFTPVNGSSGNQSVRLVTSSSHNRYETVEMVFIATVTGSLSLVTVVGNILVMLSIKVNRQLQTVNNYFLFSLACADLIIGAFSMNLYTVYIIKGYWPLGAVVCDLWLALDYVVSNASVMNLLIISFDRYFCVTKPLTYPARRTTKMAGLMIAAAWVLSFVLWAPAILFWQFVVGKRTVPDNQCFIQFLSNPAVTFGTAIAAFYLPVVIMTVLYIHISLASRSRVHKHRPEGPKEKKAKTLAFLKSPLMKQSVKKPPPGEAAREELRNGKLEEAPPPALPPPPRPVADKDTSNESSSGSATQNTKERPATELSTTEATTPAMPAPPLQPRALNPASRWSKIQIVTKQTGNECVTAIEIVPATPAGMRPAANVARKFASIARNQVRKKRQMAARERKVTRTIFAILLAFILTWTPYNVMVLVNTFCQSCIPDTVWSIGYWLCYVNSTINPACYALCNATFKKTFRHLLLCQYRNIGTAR
# M4 antag: blocks acetylcholine activation of human M4 receptor | P08173 | CHO-hM4 cells, ACh EC80, Fluo-8 calcium fluorescence | inhibition, % at 3 µM | 360,000 compounds, 0.73% hits;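 active means inhibition above its plate's cutoff, the mean inhibition of sample wells plus 3 SD, cut at about 27% in these data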;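 further: 0% = acetylcholine EC80 with DMSO and 100% = DMSO without agonist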
# M5 ag: agonists of human muscarinic M5 receptor (CHRM5). activation, % at 3 µM. CHO-K1 hM5 cells, Fluo-8 calcium fluorescence; 0% DMSO wells, 100% maximal acetylcholine response. P08912. AID 624037. 360,000 compounds, 0.19% hits;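 active means activation above the run's mean over test compounds plus 3 SD, cut at about 23% in these data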;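 further: signal is peak over basal fluorescence ratio across the kinetic read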
# M5 antag: CHRM5 antagonism in calcium assay; P08912; CHO-hM5 cells, Fluo-8 calcium fluorescence, ACh EC80; inhibition, % at 3 µM; 360,000 compounds, 0.59% hits; AID 624040;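 active means inhibition above a per-plate cutoff, the mean of that plate's test compounds plus 3 SD, cut at about 27% in these data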;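 further: 0% = acetylcholine EC80 with DMSO and 100% = DMSO without agonist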
# M5 PAM: positive allosteric modulators of human muscarinic M5 receptor. CHO-K1 hM5, Fluo-8 calcium, ACh EC20 PAM; 0% = ACh EC20, 100% = ACh EC100. activation, % at 3 µM. 360,000 compounds, 0.3% hits. AID 624038;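 active means activation above the run cutoff, the mean activation of all test compounds plus 3 SD, cut at about 18% in these data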
#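 System: CHO-K1 cell line with stable human muscarinic M5 receptor expression | Also added: EC20 acetylcholine as agonist stimulus | Compound: One concentration, 3 µM final (nominal) | Timing: Fluo-8 loading 80 min at 37 °C plus 30 min room temperature | Measured by: Fluo-8 calcium dye fluorescence, kinetic read | Read-out basis: % activation, ACh-normalized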
# CHRM4 agonist: CHRM4 agonism in calcium assay; CHO-K1 hM4/Gqi5, Fluo-8 calcium fluorescence; vehicle 0%, full acetylcholine response 100%; activation, % at 3 µM; 360,000 compounds, 0.14% hits; P08173;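 active means activation above the run mean over all test wells plus 3 SD, cut at about 32% in these data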;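 further: peak over basal fluorescence ratio per well then scaled between controls; 0% = DMSO wells and 100% = acetylcholine at EC100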
# Starred values were filed as active, the others as inactive.
SMILES,M4 PAM,M4 antag,M5 ag,M5 antag,M5 PAM,CHRM4 agonist
O=C1c2cccc3c([N+](=O)[O-])ccc(c23)C(=O)N1c1ccc(Cl)cn1,-13,32*,-7,25,-20,4
COc1ccc(Nc2nc(N3CCN(S(=O)(=O)N(C)C)CC3)nc3ccccc23)cc1,-5,3,0,21,-11,9
O/C(=C\c1nc2ccccc2[nH]1)c1cccs1,6,-4,1,4,3,3
C/C(=N/NC(=O)c1nnn(-c2nonc2N)c1COc1ccccc1)c1ccccc1,-1,0,-3,15,-4,1
CC(OC(=O)COc1ccccc1Cc1ccccc1)C(=O)N(C)c1ccccc1 (configuration not stated),4,-13,2,3,-8,7
COc1ccc(C2CC(c3ccc(Cl)cc3)=NN2C(C)=O)cc1 (configuration not stated),12,17,6,31*,43*,12
CCCc1nc2n[nH]c(N)c2c2c1CCC2,1,-6,3,-6,0,0
CCCCn1c(N)c(N(CCOC)C(=O)c2ccc(COc3ccccc3)o2)c(=O)[nH]c1=O,7,-8,1,-2,5,0
Cn1c(=O)c2nc(NCc3ccccc3)cnc2n(C)c1=O,1,-1,4,-1,2,1
Cc1ccc(C)c(-n2c(-c3ccc(Br)cc3)csc2=NC(=O)c2ccccc2F)c1,3,-2,-3,8,-9,1
CCCCCC(=O)Nc1ccc(C2C(=O)c3ccccc3C2=O)cc1,-10,17,-3,14,-10,1
NC(=S)NNc1ccnc2cc(Cl)ccc12,-6,7,1,12,1,0
O=C(NNc1c2ccccc2nc2ccccc12)c1ccccc1O,-11,0,-2,34*,-16,17
CC(NC(=O)c1ccc(Cl)cc1Cl)C(c1ccccc1)N1CCOCC1 (configuration not stated),2,-1,-3,7,-3,0
CC(C)CN(C(=O)CSc1nc2ccccc2c(=O)[nH]1)c1c(N)n(CC(C)C)c(=O)[nH]c1=O,24*,-10,3,12,-4,2
Cc1ccsc1C(=O)N1CCCC1(C)C(=O)NCC(C)C (configuration not stated),-3,3,0,9,6,0
N#Cc1ccccc1OCC(=O)OCCCOC(=O)COc1ccccc1C#N,-8,-10,-4,27*,-11,8
CCn1cc(C(=O)N(C)c2cc(C)ccc2OC)c2cc(OC)c(OC)cc2c1=O,2,-10,-2,6,0,3
COC(=O)c1c(NC(=S)NC(=O)c2ccco2)sc2c1CCCC2,33*,-2,1,0,1,0
CO/N=C/c1ccc(N2CCN(C(=O)c3ccc(Cl)cc3Cl)CC2)c([N+](=O)[O-])c1,-30,40*,18,23,-16,31
O=C(CC1C(=O)NCCN1CC1CCCCC1)NCc1cc(F)ccc1F (configuration not stated),5,0,-1,27*,-15,3
Cn1nc(C(=O)Nc2ccccc2N2CCCC2)c2ccccc2c1=O,-2,-3,-1,-6,4,8
C[C@@]12C(=O)Nc3ccc(Cl)cc3C(=O)N1[C@H]1c3ccccc3OC[C@@H]1[C@@H]2c1ccccc1,-7,41*,-3,20,-28,0
Cc1ccc(CCNC(=O)CCn2ccc3cc(S(=O)(=O)N4CCCC4)ccc32)cc1,-3,-2,-2,2,3,1
CCn1c(=O)n(CC)c2cc(NC(=O)c3ccccc3Cl)ccc21,-3,6,9,-21,20*,0
SMILES,M4 PAM,M4 antag,M5 ag,M5 antag,M5 PAM,CHRM4 agonist
COC(=O)CNC(=S)NC(=O)c1ccc(C(C)(C)C)cc1,-22,27*,-16,8,-20,-1
Cc1ccc2c(c1)N(CCC(=O)NCCCN1CCCC1)C(=O)C(C)O2 (configuration not stated),-6,-6,-5,8,1,1
COc1ccc(CN(C(=O)CSc2nnc(-c3c[nH]c4ccccc34)o2)c2ccc(F)cc2)cc1OC,-12,41*,5,21,-26,19
Cc1c(Cl)cccc1NC(=O)CNc1cccc(C(F)(F)F)c1,-2,-16,-1,-6,-3,3
CN(C(=O)CN1C(=O)S/C(=C\c2ccc(Cl)cc2)C1=O)C1CCS(=O)(=O)C1 (configuration not stated),17*,-21,-3,-8,1,3
CCCc1ncc(C(O)(c2ccccc2)c2ccc(C)cc2)n1C (configuration not stated),-19,50*,-9,73*,-19,3
O=[N+]([O-])c1ccc(N2CCN(C(=S)NCc3ccc(Cl)cc3)CC2)cc1,-19,20,2,29*,-20,14
Cc1ccc[n+](CC(=O)Nc2cc(C(F)(F)F)ccc2Cl)c1,0,1,-7,-3,1,0
O=C(NCCCCc1ccccc1)c1ccc(Br)o1,9,-9,0,10,-4,1
Cc1ccccc1C(=O)NC(NC(=S)Nc1ccc(S(N)(=O)=O)cc1)C(Cl)(Cl)Cl (configuration not stated),24*,4,0,11,2,2
COc1ccc(CCNC(=O)[C@H](C)NC(=O)N2CCn3c2nc2ccccc23)cc1OC,0,-5,1,0,1,-1
Cc1n[nH]c2ccccc2c1=O,0,-2,2,2,2,0
O=C(NCc1ccc2c(c1)OCO2)c1cc2ccccc2o1,5,6,-6,1,30*,0
NCCCNCCCCNCCCN,8,-16,3,2,-1,1
O=C(COC(=O)C1CC1)Nc1ccc(OC(F)F)cc1,4,29*,1,-3,5,2
CC(CN1CCCCC1)OC(=O)C(C)(c1ccccc1)c1ccccc1 (configuration not stated),-18,20,-12,40*,-54,-1
O=C(NCCCN1CCOCC1)c1ccc2c(c1)N(Cc1c(F)cccc1Cl)C(=O)CS2,-20,58*,-7,19,-16,2
CCCCSc1nc2ccc(Nc3nc(N4CCOCC4)nc(N4CCOCC4)n3)cc2s1,24*,16,3,-9,-3,-1
